Assay results from article PMC3718025 (Bioconjugate chemistry, 2011).

System: luciferase expression in M21+GL3 cells
Assay: Luciferase knockdown
Assay type: cell-based, human
Conditions: 25 nM, no transfection agent; 4 h serum free, then 2% serum to 96 h
Procedure, shortened: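 M21+GL3 stable clone made by nucleoporation with pGL3-promoter plus pcDNA3.1/hygro (10:1), selected two weeks in 500 μg/ml hygromycin B. siRNA added 4 h at 37°C in serum-free OPTI-MEM, then serum added to 2% and incubated to 96 h total. Lipofectamine 2000-complexed siRNA served as positive control, its medium swapped to DMEM-H with 2% serum. Lysate luminescence read and normalized to total cellular protein.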

“AccGAAAGGucuuAccGGAdTsdTX2 (head to tail) [compound 14]” gave a reduction in luciferase of 70%.
